Assay results from the array DNA melting data of Ke et al. (doi:10.1101/2024.01.08.574731).

What was measured:
[1] = folding enthalpy; higher = less favourable; fluorescence melt of hairpins on a sequencing array, two-state fit; settings: sodium 0.088 M
Method in brief: (§1)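 On a sequenced MiSeq flow cell, library hairpins with annealed Cy3 and quencher oligos were imaged for Cy3 fluorescence in 2.5 °C steps up to 60 °C, in 50 mM Na-HEPES pH 8.0, 25 mM NaCl. Normalisation used pre-quench Cy3 and control constructs. Bootstrapped two-state fits gave melting temperature and folding enthalpy, combined by inverse variance across four replicates and with fitted temperatures raised by 9.35 °C to match UV melts.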

[2] = melting temperature; fluorescence melt of hairpins on a sequencing array, two-state fit, raised by 9.35 °C to match UV melts; settings: sodium 0.088 M
Method in brief: as §1

Row | Sequence | folding enthalpy [1] [kcal/mol] | Tm [2] [°C]
1 | GCCAACGAAAGTTGAGGC ((((((....)))..))) | -19.4 | 48.5
2 | GGCCACGAAAGTGATGCC ((((((....)))..))) | -27.6 | 51
3 | GCCGCACCGAAAGGTGGC (((..(((....)))))) | -8.56 | 53.5
4 | GGAAACACGAAAGTGTCC (((..(((....)))))) | -12.6 | 36.5
5 | GTACAAGGAAACCTGTAC (((((.(....).))))) | -26.1 | 38.2
6 | GATCCAGAGTGGATC ((((((...)))))) | -31.3 | 48.8
7 | CTTTTGAAAAAAAG (((((....))))) | -7.85 | 30.1
8 | GGACTGAAAAGTCC (((((....))))) | -25.9 | 59.9
9 | GTCGATGGAAACACCGAC ((((.((....)).)))) | -38 | 47.2
10 | GGACCGGGAAACCGACCC ((..(((....)))..)) | -18 | 31.1
11 | GTAAGTCGAAAGACGTAC (((.(((....))).))) | -15.2 | 47.1
12 | GCATTGCGAAAGCCAAGC ((.(.((....)).).)) | -9.84 | 28.6
13 | GGTTATCGAAAGATACC (((.(((....)))))) | -25 | 43.1
14 | GATCTAAAGATAGATC ((((((....)))))) | -16.5 | 30.6
15 | GCTGGGCGAAAGCGCGGC ((.(.((....)).).)) | -33.2 | 64.1
16 | GAAATAGAAATATTTC ((((((....)))))) | -21.9 | 32.7
17 | GTGACCGGAAACGGCCAC (((.(((....))).))) | -39 | 54.2
18 | GAGAGCCGAAAGGCCTC (((.(((....)))))) | -15.6 | 55.3
19 | GGGACCGAAAGGTATCCC ((((((....)))..))) | -18.1 | 47.7
20 | GCAGGCGGAAACACCCGC ((.((.(....).)).)) | -12.6 | 36.1
21 | CGGAGGCGGAAACGCCCG (((..(((....)))))) | -11.7 | 54.7
22 | TACACGAAAGTGTA (((((....))))) | -13.7 | 57.8
23 | GTAGCCACGAAAGTGTAC (((..(((....)))))) | -9.72 | 22.3

Row | Sequence | folding enthalpy [1] [kcal/mol] | Tm [2] [°C]
24 | GTATAGGGAAACTTATAC (((((.(....).))))) | -14.2 | 27.7
25 | CGTCGCGGAAACGCACG (((.(((....)))))) | -19.4 | 50.5
26 | CGCAGACGGAAACGTGCG (((..(((....)))))) | -22.6 | 49.3
27 | GTACAGGGAAACTTGTAC (((((.(....).))))) | -30.4 | 39.8
28 | GATCTGACTCAGATC ((((((...)))))) | -33.7 | 46.8
29 | GATCATACTAATGATC ((((((....)))))) | -34.9 | 46.8
30 | GCCGCGCGAAAGCCCTGC ((.(.((....)).).)) | -12.1 | 28.6
31 | GGGTTGCCGAAAGGCCCC (((..(((....)))))) | -14.5 | 48.4
32 | GTGACGCGAAAGCGCAC (((.(((....)))))) | -15 | 58.8
33 | GGCGGAGGAAACCCCGCC (((((.(....).))))) | -33.4 | 64.5
34 | GATCCTTCTAAGGATC ((((((....)))))) | -47.8 | 54.4
35 | GATCCGTAACCGGATC ((((((....)))))) | -39.2 | 55.7
36 | GATCCTATGTAGGATC ((((((....)))))) | -34.9 | 54.5
37 | GATCGTGTATACGATC ((((((....)))))) | -46 | 62.1
38 | GGCGATGGAAACGTTGCC (((.(.(....).).))) | -37.6 | 44.9
39 | GTCTTCGGAAACGAGGAC (((.(((....))).))) | -39.1 | 49.7
40 | GTGCCCGGAAACGGGTAC ((.((((....)))).)) | -30 | 62.9
41 | GCGACCCCGAAAGGGCGC (((..(((....)))))) | -29.1 | 67.7
42 | GCCAGACGAAAGTCGGGC (((.(((....))).))) | -34 | 68.6
43 | GGTAATGGAAACATCACC (((.(((....))).))) | -18.2 | 30.7
44 | TAGATGAAAATCTA (((((....))))) | -10.1 | 26.1
45 | GATCTTCTGTAAGATC ((((((....)))))) | -34.7 | 43.1
46 | GTAAGCCGAAAGGCATAC (((.(((....))).))) | -18.4 | 46.6
